Experimental data as given in ChEMBL document CHEMBL1130321, “Synthesis and in vitro activity of 3 beta-substituted-3 alpha-hydroxypregnan-20-ones: allosteric modulators of the GABAA receptor” (J Med Chem, 1997).

Assays:
[1] = biological target: GABA-A receptor; anion channel; experiment: Ability to allosterically modulate the binding of [35S]TBPS to gamma-aminobutyric-acid A receptor in rat brain cortical P2 membranes.; assay type: cell membranes, Membrane
Summary of the method: (§1)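 Rat cortical P2 membranes washed in 200 mM NaCl/50 mM Na-K phosphate pH 7.4. Incubated with 2 nM [35S]TBPS, 5 µM GABA and compound at nine concentrations from 1 nM to 10 µM final (DMSO 0.5% final), 90 min at room temperature. Nonspecific binding was defined with 2 µM unlabeled TBPS. Read-out was filtration and scintillation counting. IC50 and Imax came from partial or full inhibition fits chosen by F-test. Values are mean ± SEM of 3-9 experiments.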

Rattus norvegicus = species on record: Rattus norvegicus; experiment: Percent of maximal extent of inhibition was calculated by fitting [35S]TBPS inhibition data to a sigmoid function (rat brain cortical P2 membranes).; assay type: functional; summary of the method: as §1

Question: Which IC50 [1] does the source give for CCOC[C@@]1(O)CC[C@@]2(C)[C@@H](CC[C@@H]3[C@@H]2CC[C@]2(C)[C@@H](C(C)=O)CC[C@@H]32)C1 here?
Answer: 230 nM

Question: And the Imax (Rattus norvegicus)?
Answer: 104%

Question: For CN1C(=O)CN=C(c2ccccc2)c2cc(Cl)ccc21, which Imax (Rattus norvegicus) is on record?
Answer: 49%

Question: What does the source list for CC(=O)[C@H]1CC[C@H]2[C@@H]3CC[C@H]4C[C@@](O)(CC(N)=O)CC[C@]4(C)[C@H]3CC[C@]12C?
Answer: IC50 [1]: > 10000 nM; Imax (Rattus norvegicus): 28%

Question: With C#C[C@@]1(O)CC[C@@]2(C)[C@H](CC[C@@H]3[C@@H]2CC[C@]2(C)[C@@H](C(C)=O)CC[C@@H]32)C1 as the molecule, how does the Imax (Rattus norvegicus) read?
Answer: 101%

Question: CC(C)(C)OC(=O)c1ncn2c1C1CCCN1C(=O)c1c(Br)cccc1-2 (stereo not drawn) was tested. Which IC50 [1] did it give?
Answer: 6.1 nM

Question: And the Imax (Rattus norvegicus)?
Answer: 27%

Question: With CC(=O)[C@H]1CC[C@H]2[C@@H]3CC[C@H]4C[C@@](O)(CF)CC[C@]4(C)[C@H]3CC[C@]12C as the molecule, how does the IC50 [1] read?
Answer: 228 nM

Question: And the Imax (Rattus norvegicus)?
Answer: 79%

Question: Which results are given for C=CCC[C@@]1(O)CC[C@@]2(C)[C@@H](CC[C@@H]3[C@@H]2CC[C@]2(C)[C@@H](C(C)=O)CC[C@@H]32)C1?
Answer: IC50 [1]: 325 nM; Imax (Rattus norvegicus): 59%

Question: Which IC50 [1] does the source give for CC[C@@]1(O)CC[C@@]2(C)[C@@H](CC[C@@H]3[C@@H]2CC[C@]2(C)[C@@H](C(C)=O)CC[C@@H]32)C1 here?
Answer: 257 nM

Question: And the Imax (Rattus norvegicus)?
Answer: 69%

Question: What does the source list for COC[C@@]1(O)CC[C@@]2(C)[C@@H](CC[C@@H]3[C@@H]2CC[C@]2(C)[C@@H](C(C)=O)CC[C@@H]32)C1?
Answer: IC50 [1]: 76 nM; Imax (Rattus norvegicus): 104%

Question: Which IC50 [1] does the source give for CCCOC[C@@]1(O)CC[C@@]2(C)[C@@H](CC[C@@H]3[C@@H]2CC[C@]2(C)[C@@H](C(C)=O)CC[C@@H]32)C1 here?
Answer: 655 nM

Question: What about the Imax (Rattus norvegicus) of the same molecule?
Answer: 94%

Question: What does the source list for CCC[C@@]1(O)CC[C@@]2(C)[C@@H](CC[C@@H]3[C@@H]2CC[C@]2(C)[C@@H](C(C)=O)CC[C@@H]32)C1?
Answer: IC50 [1]: 173 nM; Imax (Rattus norvegicus): 42%

Question: For C=C[C@@]1(O)CC[C@@]2(C)[C@@H](CC[C@@H]3[C@@H]2CC[C@]2(C)[C@@H](C(C)=O)CC[C@@H]32)C1, which IC50 [1] is on record?
Answer: 120 nM

Question: What about the Imax (Rattus norvegicus) of the same molecule?
Answer: 94%

Question: With CC[C@@]1(O)CC[C@@]2(C)[C@H](CC[C@@H]3[C@@H]2CC[C@]2(C)[C@@H](C(C)=O)CC[C@@H]32)C1 as the molecule, how does the IC50 [1] read?
Answer: 135 nM

Question: What about the Imax (Rattus norvegicus) of the same molecule?
Answer: 95%

Question: Which results are given for COC[C@@]1(O)CC[C@@]2(C)[C@H](CC[C@@H]3[C@@H]2CC[C@]2(C)[C@@H](C(C)=O)CC[C@@H]32)C1?
Answer: IC50 [1]: 40 nM; Imax (Rattus norvegicus): 103%

Question: Which results are given for CC(=O)[C@H]1CC[C@H]2[C@@H]3CC[C@@H]4C[C@@](O)(CCl)CC[C@]4(C)[C@H]3CC[C@]12C?
Answer: IC50 [1]: 243 nM; Imax (Rattus norvegicus): 103%

Question: What does the source list for C=CC[C@@]1(O)CC[C@@]2(C)[C@@H](CC[C@@H]3[C@@H]2CC[C@]2(C)[C@@H](C(C)=O)CC[C@@H]32)C1?
Answer: IC50 [1]: 231 nM; Imax (Rattus norvegicus): 59%

Question: How did the IC50 [1] turn out when CC(=O)[C@H]1CC[C@H]2[C@@H]3CC[C@H]4C[C@@](O)(CCl)CC[C@]4(C)[C@H]3CC[C@]12C was run?
Answer: 71 nM

Question: And the Imax (Rattus norvegicus)?
Answer: 33%

Question: For C#C[C@@]1(O)CC[C@@]2(C)[C@@H](CC[C@@H]3[C@@H]2CC[C@]2(C)[C@@H](C(C)=O)CC[C@@H]32)C1, which IC50 [1] is on record?
Answer: 64 nM

Question: And the Imax (Rattus norvegicus)?
Answer: 93%

Question: What does the source list for C#CC[C@@]1(O)CC[C@@]2(C)[C@H](CC[C@@H]3[C@@H]2CC[C@]2(C)[C@@H](C(C)=O)CC[C@@H]32)C1?
Answer: IC50 [1]: 214 nM; Imax (Rattus norvegicus): 101%

Question: Which results are given for CC(=O)[C@H]1CC[C@H]2[C@@H]3CC[C@H]4C[C@@](O)(CI)CC[C@]4(C)[C@H]3CC[C@]12C?
Answer: IC50 [1]: 702 nM; Imax (Rattus norvegicus): 50%

Question: How did the IC50 [1] turn out when C=C[C@@]1(O)CC[C@@]2(C)[C@H](CC[C@@H]3[C@@H]2CC[C@]2(C)[C@@H](C(C)=O)CC[C@@H]32)C1 was run?
Answer: 43 nM

Question: And the Imax (Rattus norvegicus)?
Answer: 103%

Question: For C#CC[C@@]1(O)CC[C@@]2(C)[C@@H](CC[C@@H]3[C@@H]2CC[C@]2(C)[C@@H](C(C)=O)CC[C@@H]32)C1, which IC50 [1] is on record?
Answer: 50 nM

Question: And the Imax (Rattus norvegicus)?
Answer: 43%

Question: For CC(=O)[C@H]1CC[C@H]2[C@@H]3CC[C@@H]4C[C@](C)(O)CC[C@]4(C)[C@H]3CC[C@]12C, which Imax (Rattus norvegicus) is on record?
Answer: 104%
